ChEMBL document CHEMBL1154561, “Bioactive compounds from Combretum erythrophyllum” (J Nat Prod, 2000)
≈ marks a conversion by molar mass, not a printed value.

Assays:
[1] = test system: A549; assay: Cytotoxicity against human A549 cells by XTT assay; format: functional, cell-based
[2] = test system: Saccharomyces cerevisiae; assay: Inhibition of Saccharomyces cerevisiae RS321NYCp50 in galactose medium by microtiter plate assay; format: functional, organism-based
Procedure, shortened: (§1)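 Yeast in minimal medium with galactose or glucose at 2% final. Samples are dissolved in 10% DMSO at 10× final concentration and added 1:10 to the cell suspension in triplicate, with 10% DMSO wells as controls. Plates are incubated at 30 °C in high humidity for 48-72 h and read when control growth reaches OD 0.15-0.25. Inhibition = 1 − (ODtest − ODblank)/(ODplate median − ODblank); IC50 in µg/mL.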

[3] = test system: Saccharomyces cerevisiae; assay: Inhibition of pRAD52 recombination repair gene/topoisomerase 1 deficient Saccharomyces cerevisiae RS321N carrying pRAD52 in glucose medium by microtiter plate assay; format: functional, organism-based; procedure, shortened: as §1
[4] = test system: HeLa; assay: Cytotoxicity against human HeLa cells by XTT assay; format: functional, cell-based
[5] = test system: Saccharomyces cerevisiae; assay: Inhibition of pRAD52 recombination repair gene/topoisomerase 1 deficient Saccharomyces cerevisiae RS321N carrying pRAD52 in galactose medium by microtiter plate assay; format: functional, organism-based; procedure, shortened: as §1
[6] = test system: Saccharomyces cerevisiae; assay: Inhibition of Saccharomyces cerevisiae RS322 expressing Rad52.erg6 by agar diffusion assay; format: functional
[7] = test system: Saccharomyces cerevisiae; assay: Inhibition of Saccharomyces cerevisiae RS321 expressing Rad52.erg6.top1 by agar diffusion assay; format: functional
[8] = test system: Saccharomyces cerevisiae; assay: Inhibition of Saccharomyces cerevisiae RS188 expressing wild type erg6 by agar diffusion assay; format: functional, organism-based

SMILES	IC50 [1] [µg/mL]	IC50 [2] [µg/mL]	IC50 [3] [µg/mL]	IC50 [4] [µg/mL]	IC50 [5] [µg/mL]	IC12 [6] [µg/mL]	IC12 [7] [µg/mL]	IC12 [8] [µg/mL]
COc1ccc(/C=C\c2cc(OC)c(OC)c(OC)c2)c(O[C@H]2O[C@@H](CO)[C@H](O)[C@@H](O)[C@@H]2O)c1O	7 (≈ 14.2 µM)	13 (≈ 26.3 µM)	3	1.5 (≈ 3.03 µM)	> 100	–	–	–
COc1ccc(CCc2cc(OC)c(OC)c(OC)c2)c(O[C@H]2O[C@@H](CO)[C@H](O)[C@@H](O)[C@@H]2O)c1O	–	25 (≈ 50.4 µM)	> 100	–	> 100	> 100	> 100	> 100
COc1ccc(/C=C\c2cc(OC)c(OC)c(OC)c2)c(O)c1O [COMBRETASTATIN A-1]	–	1.8 (≈ 5.42 µM)	18	–	53	33.5	2.2	80.1
